Test results: article PMC8814381 (EBioMedicine, 2022)

Key:
[1] = test system: multiple subtypes of breast cancer; test: Overall recurrence in multiple breast cancer animal models; format: in vivo, mice
[2] = test system: triple-negative PDX cells (stage IV) tumours; test: Image-guided tumour resection in a PDX tumour model, recurrence follow-up; format: in vivo, NSG mice; settings: four weeks after image-guided surgery
In short: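 Female NSG mice, 4–5 weeks old, carried triple-negative PDX (stage IV) tumours in the mammary fat pads. At 200–300 mm³ they were randomized into five groups: test probe, free dye, two control peptide–dye conjugates, or PBS. Agents were given i.v. (tail vein) at an equivalent of 0.5 mg/kg. After 24 h, tumours were excised with a ~2 mm margin under NIR camera guidance (not for PBS). Wounds were sutured, and recurrence was assessed 4 weeks later.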

[3] = test system: TNBC MDA-MB-231 or ER-positive IOWA-1T tumours; test: Intraoperative imaging of orthotopic MFP xenografts, recurrence follow-up; format: in vivo, athymic mice; settings: 0.5 mg/kg i.v.; for average volume of the recurrent tumours: four weeks after tumour resection
In short: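 MDA-MB-231 or IOWA-1T cells were injected s.c. at the nipple base into the fourth abdominal fat pad of athymic mice. Once tumours formed, mice received PBS, free dye or test compound at 0.5 mg/kg i.v. After 24 h, tumours were resected with a 2 mm margin under NIR camera monitoring. PBS controls were resected by palpation and direct visualization only. Adverse events during removal and later recurrence at the resection site were recorded.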

PDX tumour margins = test: Histological analysis; format: in vivo, NSG mice; settings: PDX model, H&E and Ki-67, sixteen mammary tissue samples from eight mice
In short: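 Tumour-margin tissue (~2 mm³) taken at the 6 and 12 o'clock positions around resected PDX tumours in NSG mice. Samples were fixed 24 h in buffered 3.7% formalin, then moved to 70% ethanol. They were paraffin-embedded and cut into 4 μm sections for staining.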

[4] = cited from earlier work
[5] = test system: MDA-MB-231 human breast cancer tumours; format: in vivo, athymic mice; settings: 0.2–1.0 mg/kg i.v., imaged 6–72 h, PDE unit, normal tissue thigh
In short: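 Female athymic mice, 4–5 weeks old, bore s.c. MDA-MB-231 tumours (1.0 × 10⁶ cells, right back). They received test compound or free dye i.v. (tail vein) at 0.2, 0.5 or 1 mg/kg. Prescans were taken before injection, and 800 nm NIR imaging followed at 6–72 h. The tumour-to-background ratio used ROIs over the whole tumour and over normal tissue (thigh muscle). Statistics: ANOVA.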

Molecule | specificity ([1]; from tumour recurrence rate 8%, N = 2/24) | average volume of the recurrent tumours [2] | adverse events related to administration during tumour removal [3] | average volume of the recurrent tumours [3] | positive margin rate (PDX tumour margins) | stability [4] | water solubility [4] | average recurrent tumour volume, multiple subtypes of breast cancer ([1]; Figures 4,6 pooled) | tumour/normal tissue ratio of NIR signal [5]
ICG-p28: NIR fluorescence imaging probe composed of tumour-targeting peptide p28 and the NIR dye indocyanine green (ICG) | 92% | 403 mm^3 | no apparent adverse events | 197 mm^3 | malignant cell free margin | – | – | – | –
p28: Pseudomonas aeruginosa azurin-derived cell-penetrating peptide, tested in two phase I clinical trials | – | – | – | – | – | stable | highly water soluble | – | –
CC1(C)C(/C=C/C=C/C=C/C=C2\N(CCCCS(=O)(=O)O)c3ccc4ccccc4c3C2(C)C)=[N+](CCCCS(=O)(=O)[O-])c2ccc3ccccc3c21 [ICG, indocyanine green] | – | 1952 mm^3 | no apparent adverse events | 423 mm^3 | – | – | – | 1188 mm^3 | ~1
